From ChEMBL document CHEMBL4118097, “Selective Inhibitors of Dual Leucine Zipper Kinase (DLK, MAP3K12) with Activity in a Model of Alzheimer's Disease” (J Med Chem, 2017) come the findings set out here.

pIC50: −log10 of the molar value. A value given as a limit tells only on which side of the number the result lay.

Broadly, the inhibition is the relative decrease from the control value, in per cent. The pIC50 is the IC50 on a negative log10 scale, so that one unit is a factor of ten.

The target in assay [1] is Myosin light chain kinase (Homo sapiens) (UniProt Q32MK0). Nature of the assay: Inhibition of recombinant human full length N-terminal GST-tagged caMLCK expressed in baculovirus expression system at 1 uM by FRET assay relative to control.
Assay [2] addresses Tyrosine-protein kinase JAK2 (Homo sapiens) (UniProt O60674). Nature of the assay: Inhibition of recombinant GST-tagged human JAK2 catalytic domain (809 to 1153 residues) expressed in baculovirus expression system at 1 uM by FRET relative to control. In outline: (§1)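 Single-point screen at 1 μM compound in a 220-kinase panel run by Life Technologies (SelectScreen). Z′-LYTE format: phosphorylation of a labeled peptide substrate read by FRET. Values are reported as percent inhibition.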

Assay [3] addresses Serine/threonine-protein kinase mTOR (Homo sapiens) (UniProt P42345). In words: Inhibition of recombinant GST-tagged human mTOR catalytic domain (1360 to 2549 residues) expressed in baculovirus expression system at 1 uM by FRET assay relative to control. In short, it runs like this:
as §1

Assay [4] deals with Tyrosine-protein kinase Lyn (Homo sapiens) (UniProt P07948). In words: Inhibition of recombinant full length His-tagged human LYN expressed in baculovirus expression system at 1 uM by FRET assay relative to control.
Assay [5] relates to Epidermal growth factor receptor (Homo sapiens), P00533 [L858R,T790M]. In words: Inhibition of recombinant GST-tagged human EGFR cytoplasmic domain (668 to 1210 residues) T790M/L858R double mutant expressed in baculovirus expression system at 1 uM by FRET assay relative to control. In short, it runs like this: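 Part of a 220-kinase panel run at a single concentration of 1 μM. Z′-LYTE format: phosphorylation of a labelled peptide read by FRET. Values reported as percent inhibition.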

For assay [6], the target named is Protein kinase C theta type (Homo sapiens) (UniProt Q04759). In words: Inhibition of PKCtheta (unknown origin) at 1 uM by FRET assay relative to control.
The target of assay [7] is Mitogen-activated protein kinase 9 (Homo sapiens, UniProt P45984). In words: Inhibition of recombinant full length His-tagged human JNK2 ([…]) expressed in baculovirus expression system at 1 uM by FRET assay relative to control.
The target of assay [8] is Dual specificity tyrosine-phosphorylation-regulated kinase 1A (Homo sapiens) (UniProt Q13627). Nature of the assay: Inhibition of full length recombinant GST-tagged human DYRK1A expressed in baculovirus expression system at 1 uM by FRET assay relative to control.
The target in assay [9] is Bone morphogenetic protein receptor type-1A (Homo sapiens) (UniProt P36894). In words: Inhibition of recombinant full length N-terminal GST-tagged human BMPR1A catalytic domain expressed in insect cells at 1 uM by FRET assay relative to control.
Assay [10] has as its target Gamma-aminobutyric acid type B receptor subunit 1 (Homo sapiens) (UniProt Q9UBS5). Nature of the assay: Binding affinity to GABA-B1b (unknown origin) at 10 uM relative to control. In outline:
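Broad radioligand-binding and enzyme screening panel covering 42 targets (biogenic amine and neuropeptide receptors, ion channels, neurotransmitter transporters, acetylcholinesterase). Single test concentration of 10 μM. Results expressed as binding relative to control, with a hit defined as >50% of control.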

Assay [11] has as its target cAMP-dependent protein kinase catalytic subunit PRKX (Homo sapiens) (UniProt P51817). Nature of the assay: Inhibition of full length GST-tagged human PRKX expressed in Escherichia coli at 1 uM by FRET assay relative to control.
Assay [12] addresses Aurora kinase A (Homo sapiens) (UniProt O14965). In words: Inhibition of recombinant full length His-tagged human Aurora A expressed in baculovirus expression system at 1 uM by FRET assay relative to control.
Assay [13] addresses Muscle, skeletal receptor tyrosine-protein kinase (Homo sapiens) (UniProt O15146). In words: Inhibition of recombinant GST-tagged human MUSK cytoplasmic domain expressed in baculovirus expression system at 1 uM by FRET assay relative to control. In short, it runs like this: as §1
Assay [14] deals with Protein kinase C epsilon type (Homo sapiens) (UniProt Q02156). In words: Inhibition of recombinant full length human PKCepsilon expressed in baculovirus expression system at 1 uM by FRET assay relative to control.
Assay [15] has as its target T1, Mitogen-activated protein kinase kinase kinase 12 (Homo sapiens, UniProt Q12852).
T1 sequence (Q12852 whole entry): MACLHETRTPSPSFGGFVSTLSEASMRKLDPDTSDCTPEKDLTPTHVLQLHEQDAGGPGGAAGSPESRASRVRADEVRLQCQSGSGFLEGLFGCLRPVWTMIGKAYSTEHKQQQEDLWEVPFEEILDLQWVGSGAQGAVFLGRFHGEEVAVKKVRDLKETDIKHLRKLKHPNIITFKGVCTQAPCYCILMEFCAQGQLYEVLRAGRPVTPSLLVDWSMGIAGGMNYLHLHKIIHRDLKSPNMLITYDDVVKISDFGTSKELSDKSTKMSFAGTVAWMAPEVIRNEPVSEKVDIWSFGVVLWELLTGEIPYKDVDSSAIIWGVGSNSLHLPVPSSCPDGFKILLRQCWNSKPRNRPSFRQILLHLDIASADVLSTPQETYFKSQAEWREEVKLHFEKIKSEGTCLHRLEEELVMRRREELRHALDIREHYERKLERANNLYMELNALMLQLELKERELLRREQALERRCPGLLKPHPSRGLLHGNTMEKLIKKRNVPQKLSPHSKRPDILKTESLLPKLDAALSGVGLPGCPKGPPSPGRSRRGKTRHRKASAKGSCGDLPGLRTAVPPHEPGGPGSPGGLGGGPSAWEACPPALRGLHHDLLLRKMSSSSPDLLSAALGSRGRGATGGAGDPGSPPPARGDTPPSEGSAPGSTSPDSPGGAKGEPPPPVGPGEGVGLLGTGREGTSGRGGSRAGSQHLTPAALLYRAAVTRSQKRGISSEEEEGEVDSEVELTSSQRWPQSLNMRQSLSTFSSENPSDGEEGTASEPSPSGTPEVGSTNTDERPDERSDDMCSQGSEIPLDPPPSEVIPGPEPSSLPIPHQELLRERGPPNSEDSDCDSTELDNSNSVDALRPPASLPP
Nature of the assay: Inhibition of doxycycline inducible human DLK transfected in HEK293 cells assessed as JNK phosphorylation after […] by Hoechst-33342 staining-based assay. It is filed as cell-based.

The target of assay [16] is Tyrosine-protein kinase ITK/TSK (Homo sapiens) (UniProt Q08881). Nature of the assay: Inhibition of recombinant full length GST-tagged human ITK cytoplasmic domain (473 to end residues) expressed in baculovirus expression system at 1 uM by FRET relative to control. In short, it runs like this:
(§2)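 Single-concentration screen at 1 μM in Life Technologies SelectScreen, across a 220-kinase panel. Z′-LYTE format measures phosphorylation of a labeled peptide by FRET. Results are reported as percent inhibition.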

Assay [17] concerns the target Rho-associated protein kinase 1 (Homo sapiens) (UniProt Q13464). In words: Inhibition of recombinant N-terminal GST-tagged human ROCK1 catalytic domain (1 to 535 residues) expressed in baculovirus expression system at 1 uM by FRET assay relative to control. In short, it runs like this:
as §2

Assay [18] concerns the target Mitogen-activated protein kinase 11 (Homo sapiens) (UniProt Q15759). In words: Inhibition of recombinant full length His-tagged human p38beta expressed in baculovirus expression system at 1 uM by FRET assay relative to control.

Sequence of Epidermal growth factor receptor (Homo sapiens), P00533 [L858R,T790M] (P00533 whole entry T790M/L858R, looked up, the tested form may be a part): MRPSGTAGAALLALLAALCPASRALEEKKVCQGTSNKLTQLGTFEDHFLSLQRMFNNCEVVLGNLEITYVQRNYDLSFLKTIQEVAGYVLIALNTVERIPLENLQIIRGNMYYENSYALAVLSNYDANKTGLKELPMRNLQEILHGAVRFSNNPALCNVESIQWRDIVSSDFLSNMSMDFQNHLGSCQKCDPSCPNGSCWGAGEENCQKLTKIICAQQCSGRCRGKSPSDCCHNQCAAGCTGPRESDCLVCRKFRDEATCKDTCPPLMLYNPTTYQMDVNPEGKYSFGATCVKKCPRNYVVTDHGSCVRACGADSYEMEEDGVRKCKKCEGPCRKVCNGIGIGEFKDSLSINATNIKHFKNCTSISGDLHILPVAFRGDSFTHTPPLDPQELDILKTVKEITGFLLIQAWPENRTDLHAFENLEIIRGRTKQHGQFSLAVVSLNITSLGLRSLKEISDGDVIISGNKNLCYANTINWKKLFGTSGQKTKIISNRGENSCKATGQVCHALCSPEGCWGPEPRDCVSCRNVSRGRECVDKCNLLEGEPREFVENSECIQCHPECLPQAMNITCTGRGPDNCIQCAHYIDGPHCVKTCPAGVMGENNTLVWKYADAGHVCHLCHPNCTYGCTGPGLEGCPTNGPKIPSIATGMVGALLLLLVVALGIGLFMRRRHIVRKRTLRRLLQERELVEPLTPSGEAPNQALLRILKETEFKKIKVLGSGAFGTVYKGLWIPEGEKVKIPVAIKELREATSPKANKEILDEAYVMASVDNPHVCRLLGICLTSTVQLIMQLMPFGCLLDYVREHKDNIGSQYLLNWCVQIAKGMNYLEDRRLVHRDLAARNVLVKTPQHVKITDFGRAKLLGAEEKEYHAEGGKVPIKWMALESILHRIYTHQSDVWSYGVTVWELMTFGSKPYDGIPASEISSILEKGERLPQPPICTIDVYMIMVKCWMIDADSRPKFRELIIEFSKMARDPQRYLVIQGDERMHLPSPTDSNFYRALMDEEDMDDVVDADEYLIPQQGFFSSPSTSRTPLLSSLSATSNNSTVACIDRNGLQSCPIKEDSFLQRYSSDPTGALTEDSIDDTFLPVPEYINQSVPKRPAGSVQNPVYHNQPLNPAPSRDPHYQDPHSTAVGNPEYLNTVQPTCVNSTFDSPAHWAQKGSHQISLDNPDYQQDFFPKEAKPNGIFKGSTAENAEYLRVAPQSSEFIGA
Sequence of Aurora kinase A (Homo sapiens) (O14965 whole entry, the tested form may be a part): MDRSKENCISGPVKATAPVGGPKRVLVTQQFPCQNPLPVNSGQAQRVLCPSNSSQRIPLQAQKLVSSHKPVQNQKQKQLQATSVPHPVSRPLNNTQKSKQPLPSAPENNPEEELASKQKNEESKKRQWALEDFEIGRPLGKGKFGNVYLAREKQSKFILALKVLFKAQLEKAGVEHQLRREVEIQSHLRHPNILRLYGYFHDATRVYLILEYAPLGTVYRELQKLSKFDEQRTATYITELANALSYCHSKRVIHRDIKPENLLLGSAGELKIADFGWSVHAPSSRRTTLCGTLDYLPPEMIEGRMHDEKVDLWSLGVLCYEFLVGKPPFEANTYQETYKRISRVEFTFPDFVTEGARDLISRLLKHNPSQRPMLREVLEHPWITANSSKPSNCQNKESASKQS
Sequence of Mitogen-activated protein kinase 9 (P45984 whole entry, looked up): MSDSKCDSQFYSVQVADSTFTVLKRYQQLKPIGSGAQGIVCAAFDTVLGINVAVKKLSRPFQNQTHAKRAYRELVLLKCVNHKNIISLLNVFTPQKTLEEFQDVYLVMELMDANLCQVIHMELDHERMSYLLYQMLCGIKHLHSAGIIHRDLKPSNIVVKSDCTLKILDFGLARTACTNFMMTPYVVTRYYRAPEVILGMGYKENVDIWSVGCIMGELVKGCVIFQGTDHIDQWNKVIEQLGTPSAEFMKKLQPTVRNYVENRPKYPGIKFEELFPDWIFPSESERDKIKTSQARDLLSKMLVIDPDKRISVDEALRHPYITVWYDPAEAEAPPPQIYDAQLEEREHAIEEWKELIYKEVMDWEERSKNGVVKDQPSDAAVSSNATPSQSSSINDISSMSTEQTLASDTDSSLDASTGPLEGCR
Sequence of Gamma-aminobutyric acid type B receptor subunit 1 (Homo sapiens) (Q9UBS5 whole entry): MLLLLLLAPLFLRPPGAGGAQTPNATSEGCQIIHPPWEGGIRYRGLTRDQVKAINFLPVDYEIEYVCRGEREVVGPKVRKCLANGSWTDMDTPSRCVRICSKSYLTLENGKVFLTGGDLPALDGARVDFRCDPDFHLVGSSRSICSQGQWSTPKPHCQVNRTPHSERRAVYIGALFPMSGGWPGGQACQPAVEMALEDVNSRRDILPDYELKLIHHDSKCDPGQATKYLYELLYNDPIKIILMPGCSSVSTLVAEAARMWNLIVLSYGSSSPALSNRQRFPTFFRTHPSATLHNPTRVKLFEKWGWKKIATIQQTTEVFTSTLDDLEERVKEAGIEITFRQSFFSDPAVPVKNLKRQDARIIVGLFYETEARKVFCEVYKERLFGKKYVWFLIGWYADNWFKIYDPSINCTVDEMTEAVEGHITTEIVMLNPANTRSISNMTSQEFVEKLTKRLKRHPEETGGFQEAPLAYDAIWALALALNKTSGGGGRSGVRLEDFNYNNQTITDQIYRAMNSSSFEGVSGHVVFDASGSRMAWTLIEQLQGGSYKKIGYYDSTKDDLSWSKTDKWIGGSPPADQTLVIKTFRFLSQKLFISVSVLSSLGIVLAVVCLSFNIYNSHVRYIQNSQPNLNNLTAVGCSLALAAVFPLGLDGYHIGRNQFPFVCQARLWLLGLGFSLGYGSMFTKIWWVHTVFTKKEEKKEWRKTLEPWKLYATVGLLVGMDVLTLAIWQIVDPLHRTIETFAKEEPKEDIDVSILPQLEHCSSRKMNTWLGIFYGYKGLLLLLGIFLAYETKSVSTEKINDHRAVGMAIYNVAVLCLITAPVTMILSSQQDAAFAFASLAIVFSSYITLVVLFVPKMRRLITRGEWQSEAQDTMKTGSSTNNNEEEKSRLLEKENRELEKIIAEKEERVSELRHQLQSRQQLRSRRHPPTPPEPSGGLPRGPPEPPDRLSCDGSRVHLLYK
Sequence of cAMP-dependent protein kinase catalytic subunit PRKX (Homo sapiens) (P51817 whole entry): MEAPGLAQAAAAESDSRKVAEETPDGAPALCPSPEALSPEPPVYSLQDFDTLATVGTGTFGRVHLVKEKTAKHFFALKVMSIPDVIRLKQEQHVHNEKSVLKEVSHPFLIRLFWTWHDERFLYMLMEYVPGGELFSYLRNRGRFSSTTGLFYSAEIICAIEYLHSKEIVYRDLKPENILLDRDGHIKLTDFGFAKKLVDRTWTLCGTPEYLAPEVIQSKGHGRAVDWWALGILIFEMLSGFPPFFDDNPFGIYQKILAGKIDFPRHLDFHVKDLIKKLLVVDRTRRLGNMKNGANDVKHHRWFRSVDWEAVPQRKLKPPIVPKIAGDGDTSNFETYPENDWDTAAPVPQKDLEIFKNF
Sequence of Protein kinase C epsilon type (Homo sapiens) (Q02156 whole entry): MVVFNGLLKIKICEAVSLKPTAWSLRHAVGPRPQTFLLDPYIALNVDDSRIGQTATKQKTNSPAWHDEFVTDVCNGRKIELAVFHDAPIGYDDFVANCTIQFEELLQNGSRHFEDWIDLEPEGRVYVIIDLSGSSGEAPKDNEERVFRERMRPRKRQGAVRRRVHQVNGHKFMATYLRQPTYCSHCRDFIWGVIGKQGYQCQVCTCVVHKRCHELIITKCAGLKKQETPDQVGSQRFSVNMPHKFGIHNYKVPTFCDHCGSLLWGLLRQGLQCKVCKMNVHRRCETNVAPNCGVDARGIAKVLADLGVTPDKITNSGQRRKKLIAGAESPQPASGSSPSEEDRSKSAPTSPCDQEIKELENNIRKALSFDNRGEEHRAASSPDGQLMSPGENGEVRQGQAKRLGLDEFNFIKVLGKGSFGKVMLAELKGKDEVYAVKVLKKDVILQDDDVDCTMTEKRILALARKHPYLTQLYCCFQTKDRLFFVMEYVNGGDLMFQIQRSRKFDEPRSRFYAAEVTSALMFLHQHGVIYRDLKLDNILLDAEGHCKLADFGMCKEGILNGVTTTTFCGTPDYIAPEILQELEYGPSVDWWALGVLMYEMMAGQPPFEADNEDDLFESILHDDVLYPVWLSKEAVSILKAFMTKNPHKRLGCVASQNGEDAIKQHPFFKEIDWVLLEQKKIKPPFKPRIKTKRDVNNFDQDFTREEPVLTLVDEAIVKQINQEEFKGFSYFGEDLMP
Sequence of Mitogen-activated protein kinase 11 (Homo sapiens) (Q15759 whole entry): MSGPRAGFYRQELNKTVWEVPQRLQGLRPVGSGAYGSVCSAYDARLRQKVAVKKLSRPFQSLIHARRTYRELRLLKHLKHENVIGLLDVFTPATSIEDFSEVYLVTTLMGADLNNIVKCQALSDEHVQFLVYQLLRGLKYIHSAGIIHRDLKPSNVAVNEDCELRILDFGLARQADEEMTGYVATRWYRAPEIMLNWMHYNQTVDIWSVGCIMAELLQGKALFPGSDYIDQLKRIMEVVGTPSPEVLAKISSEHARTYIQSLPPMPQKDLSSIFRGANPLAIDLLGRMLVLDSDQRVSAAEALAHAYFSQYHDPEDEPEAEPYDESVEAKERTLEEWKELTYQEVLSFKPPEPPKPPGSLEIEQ
Sequence of Bone morphogenetic protein receptor type-1A (Homo sapiens) (P36894 whole entry, the tested form may be a part): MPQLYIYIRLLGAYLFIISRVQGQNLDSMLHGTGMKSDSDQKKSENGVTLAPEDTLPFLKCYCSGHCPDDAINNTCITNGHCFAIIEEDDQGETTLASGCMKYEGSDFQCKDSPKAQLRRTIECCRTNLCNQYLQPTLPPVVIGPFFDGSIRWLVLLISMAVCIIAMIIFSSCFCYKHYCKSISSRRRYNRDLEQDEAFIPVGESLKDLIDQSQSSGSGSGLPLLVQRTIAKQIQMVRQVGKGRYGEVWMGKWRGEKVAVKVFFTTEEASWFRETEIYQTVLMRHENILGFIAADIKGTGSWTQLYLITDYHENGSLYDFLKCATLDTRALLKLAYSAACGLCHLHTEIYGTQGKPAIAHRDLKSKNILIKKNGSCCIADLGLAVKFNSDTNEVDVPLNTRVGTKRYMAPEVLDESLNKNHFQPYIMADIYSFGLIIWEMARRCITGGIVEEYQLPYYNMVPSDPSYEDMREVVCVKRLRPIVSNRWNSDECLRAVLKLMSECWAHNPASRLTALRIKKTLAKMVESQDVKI

In the case of `CC(C)n1nc(-c2cnc(N)c(OC(F)(F)F)c2)cc1[C@H]1[C@@H]2CN(C3COC3)C[C@@H]21`, the inhibition in [1] worked out at 0.8%; in assay [2], 4.6%; in assay [3], 7.9%; in assay [4], 15.6%; in assay [5], 9.8%; in assay [6], 9.3%. For the same compound, the inhibition in assay [7] was 4.4%; in [8], 7%; in [9], -2.3%; in [11], -2.9%; in assay [12], 16.2%; in assay [13] it was 4%. In addition, the inhibition in assay [14] came out at 1.9%; in assay [16] it was 10.9%; in [17] it was 8.8%; in assay [18] it was 9.3%. In [10], the Activity is over 50%. Besides, the negative-log IC50 (pIC50) in assay [15] is 6.71.

As to `Nc1ncc(-c2cc([C@H]3[C@@H]4CN(C5COC5)C[C@@H]43)n(CC3CC3)n2)cc1C(F)(F)F`, the inhibition in assay [1] was 1.3%; in [2], 20.4%; in assay [3], -0.8%; in assay [4], 17.9%; in [5], 8.2%; in assay [6], 0.3%. Besides, the inhibition in assay [7] was 0.6%; in [8], 3.9%; in assay [9], 1.5%; in assay [11] it was -7.2%; in [12] it was 27.2%; in [13], 27.8%. For the same compound, the inhibition is -5% in assay [14], 0.8% in assay [16], -7.4% in assay [17] and 2.5% in [18]. Moreover, the Activity in assay [10] was over 50%. The negative logarithm of the IC50 (pIC50) in [15] was 6.84.
